What is called pIC50 is the IC50 on a negative log10 scale, so that one unit is a factor of ten. By inhibition is commonly meant the share of the control response that was lost under treatment.

For 27 compounds, Ratio IC50, IC50 and inhibition results are on record in ChEMBL document CHEMBL4138099, “Design, synthesis and biological evaluation of uncharged catechol derivatives as selective inhibitors of PTP1B” (Eur J Med Chem, 2017).

The species entered for one assay is Homo sapiens. Kind of assay: Selectivity ratio of IC50 for TCPTP (unknown origin) to IC50 for recombinant GST-tagged PTP1B catalytic domain (1 to 321 residues) (unknown origin).
The target in assay [1] is T1, Tyrosine-protein phosphatase non-receptor type 1 (Homo sapiens, UniProt P18031).
T1 sequence (P18031 whole entry): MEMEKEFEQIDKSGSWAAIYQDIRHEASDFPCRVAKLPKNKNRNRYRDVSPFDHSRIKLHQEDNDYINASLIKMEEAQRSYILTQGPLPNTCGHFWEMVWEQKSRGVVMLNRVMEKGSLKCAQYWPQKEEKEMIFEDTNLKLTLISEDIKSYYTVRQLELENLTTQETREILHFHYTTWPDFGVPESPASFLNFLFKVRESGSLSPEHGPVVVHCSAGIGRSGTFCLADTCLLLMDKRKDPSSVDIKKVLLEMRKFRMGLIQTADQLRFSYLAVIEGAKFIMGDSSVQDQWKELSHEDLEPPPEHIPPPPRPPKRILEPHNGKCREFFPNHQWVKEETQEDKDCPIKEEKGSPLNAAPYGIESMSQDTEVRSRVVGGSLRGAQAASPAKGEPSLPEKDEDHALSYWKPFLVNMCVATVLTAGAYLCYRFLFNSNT
The experiment in a line: Inhibition of recombinant GST-tagged PTP1B catalytic domain (1 to 321 residues) (unknown origin) expressed in Escherichia coli BL21(DE3) using pNPP as substrate after 30 mins by spectrophotometer. In short, it runs like this:
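Assay at 37 °C, pH 7.5, in 10 mM Tris-HCl, 25 mM NaCl, 1 mM EDTA and 2 mM DTT, with 4 mM pNPP and 60 nM PTP1B. Inhibitor was added from DMSO at final 100 to 0.01 µM, and the reaction was started with enzyme. After 30 min it was stopped with 1 N NaOH and read at 405 nm. IC50 came from a sigmoidal fit of relative activity versus concentration.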

The target in assay [2] is T2, Tyrosine-protein phosphatase non-receptor type 2 (Homo sapiens, UniProt P17706).
T2 sequence (P17706 whole entry): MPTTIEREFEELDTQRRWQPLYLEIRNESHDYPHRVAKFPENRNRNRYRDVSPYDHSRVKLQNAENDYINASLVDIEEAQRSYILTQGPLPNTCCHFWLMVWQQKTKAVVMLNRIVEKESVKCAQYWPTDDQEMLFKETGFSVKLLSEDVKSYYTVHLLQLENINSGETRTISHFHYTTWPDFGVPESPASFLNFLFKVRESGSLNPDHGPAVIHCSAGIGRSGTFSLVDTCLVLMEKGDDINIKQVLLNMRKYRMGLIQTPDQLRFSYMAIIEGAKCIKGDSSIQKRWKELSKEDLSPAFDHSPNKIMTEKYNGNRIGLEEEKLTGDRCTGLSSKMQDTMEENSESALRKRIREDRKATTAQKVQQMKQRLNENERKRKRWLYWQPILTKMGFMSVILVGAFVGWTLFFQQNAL
Kind of assay: Inhibition of TCPTP (unknown origin) using pNPP as substrate after 30 mins by spectrophotometer.

In assay [3] the target is T3, Tyrosine-protein phosphatase non-receptor type 1 (Homo sapiens) (UniProt P18031).
T3 sequence (whole entry): T1 sequence (P18031 whole entry)
Kind of assay: Competitive inhibition of recombinant GST-tagged PTP1B catalytic domain (1 to 321 residues) (unknown origin) expressed in Escherichia coli BL21(DE3) at 1 to 8 uM using varying levels of pNPP as substrate after 30 mins by spectrophotometric method. In short, it runs like this:
(§1)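 PTP1B-catalysed pNPP hydrolysis read by absorbance of p-nitrophenol at 405 nm, run with pNPP at 0.5, 1.0, 2.0, 4.0 and 8.0 mM, with and without inhibitor. Inhibition mode was assigned from double-reciprocal (1/v) plots.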

In assay [4] the target is T3, Tyrosine-protein phosphatase non-receptor type 1 (Homo sapiens). Kind of assay: Inhibition of recombinant GST-tagged PTP1B catalytic domain (1 to 321 residues) (unknown origin) expressed in Escherichia coli BL21(DE3) at 1 mM using pNPP as substrate after 30 mins by spectrophotometric method relative to control. The method in brief: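 PTP1B (60 nM) reacted with 4 mM pNPP at 37 °C and pH 7.5 in 10 mM Tris-HCl, 25 mM NaCl, 1 mM EDTA, 2 mM DTT. The compound was added from DMSO at 1% v/v. The reaction was started with enzyme and stopped with 1 N NaOH after 30 min. p-Nitrophenol was read at 405 nm, and activity was taken relative to control.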

The target in assay [5] is T4, Tyrosine-protein phosphatase non-receptor type 1 (Mus musculus) (UniProt P35821).
T4 sequence (whole entry): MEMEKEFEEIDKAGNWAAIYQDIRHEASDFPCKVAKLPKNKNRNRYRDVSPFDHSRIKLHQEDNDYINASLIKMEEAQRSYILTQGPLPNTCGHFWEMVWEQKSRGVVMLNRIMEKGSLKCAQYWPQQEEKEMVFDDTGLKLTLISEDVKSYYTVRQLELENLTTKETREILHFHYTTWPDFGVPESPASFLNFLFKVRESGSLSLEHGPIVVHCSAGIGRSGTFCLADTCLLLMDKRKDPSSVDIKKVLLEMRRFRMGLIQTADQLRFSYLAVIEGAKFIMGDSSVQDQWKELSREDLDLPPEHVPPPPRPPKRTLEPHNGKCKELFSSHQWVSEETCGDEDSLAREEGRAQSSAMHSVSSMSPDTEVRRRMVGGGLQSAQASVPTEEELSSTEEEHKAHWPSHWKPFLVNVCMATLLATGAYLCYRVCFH
Kind of assay: Inhibition of PTP1B in mouse C2C12 cells assessed as increase in insulin stimulated IRbeta phosphorylation at 2 uM preincubated for 1 hr followed by 100 nM insulin addition measured after 30 mins by immunoblot method. It is filed as cell-based. The method in brief:
(§2)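 C2C12 myoblasts were grown in DMEM with 10% fetal calf serum and differentiated to myotubes in 10% horse serum. Myotubes were serum-starved 24 h, then given inhibitor at 0.5–4 µM in serum-free DMEM and stimulated with 100 nM insulin for 30 min at 37 °C. RIPA lysates (10 µg protein) were immunoblotted for phospho-proteins, detected by ECL and quantified by densitometry.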
Background: In western blotting, separated proteins are transferred to a membrane and probed.

The target of assay [6] is T4, Tyrosine-protein phosphatase non-receptor type 1 (Mus musculus). The experiment in a line: Inhibition of PTP1B in mouse C2C12 cells assessed as increase in insulin stimulated AKT phosphorylation at 2 uM preincubated for 1 hr followed by 100 nM insulin addition measured after 30 mins by immunoblot method. Type of assay: cell-based. In short, it runs like this: as §2

The target in assay [7] is T3, Tyrosine-protein phosphatase non-receptor type 1 (Homo sapiens). The experiment in a line: Competitive inhibition of recombinant GST-tagged PTP1B catalytic domain (1 to 321 residues) (unknown origin) expressed in Escherichia coli BL21(DE3) at 1 to 4 uM using varying levels of pNPP as substrate after 30 mins by spectrophotometric method. The method in brief:
as §1

Assay [8] deals with T4, Tyrosine-protein phosphatase non-receptor type 1 (Mus musculus). The experiment in a line: Inhibition of PTP1B in mouse C2C12 cells assessed as increase in insulin stimulated IRS-1 phosphorylation at 2 uM preincubated for 1 hr followed by 100 nM insulin addition measured after 30 mins by immunoblot method. It is filed as cell-based. The method in brief:
as §2

Structures are written as SMILES. pIC50: −log10 of the molar value. Activity calls are given as the source filed them. No cut-off for these calls is given here.

On to `Oc1ccc(-c2ncc(-c3ccc(Oc4ccc(-c5ccccc5)cc4)cc3)o2)cc1O`, for which the Ratio IC50 in the assay listed under Homo sapiens amounted to 0.8. In addition, the pIC50 in [1] is 5.20; in assay [2] it was 5.30.

`Oc1ccc(-c2ncc(-c3ccc(Oc4ccccc4)cc3)o2)cc1O`: the pIC50 in assay [1] is 5.58.

Regarding `COc1ccc(Oc2ccc(-c3cnc(-c4ccc(O)c(O)c4)o3)cc2)cc1`, the pIC50 in assay [1] is 5.16.

Turning to `CC(C)c1ccc(Oc2ccc(OC(=O)CSc3nnc(-c4ccc(O)c(O)c4)o3)cc2)cc1`, the pIC50 in assay [1] was 4.96.

For the compound `Cc1ccc(Oc2ccc(-c3cnc(-c4ccc(O)c(O)c4)o3)cc2)cc1`, the inhibition entry in assay [3] was “Active”. Further, the pIC50 in [1] was 6.09.

Regarding `COCCc1ccc(Oc2ccc(-c3cnc(-c4ccc(O)c(O)c4)o3)cc2)cc1`, in [1], the pIC50 was 4.72.

For the compound `CCOc1ccc(OC(=O)CSc2nnc(-c3ccc(O)c(O)c3)o2)cc1`, the pIC50 in assay [1] was 5.10.

As for `O=C(CSc1nnc(-c2ccc(O)c(O)c2)o1)Oc1ccc(Oc2ccccc2)cc1`, the pIC50 in assay [1] is 5.03.

On to `O=Cc1ccc(O)c(O)c1`, for which, in assay [4], the inhibition turned out to be 29%.

In the case of `Cc1ccc(Oc2ccc(C(=O)CSc3nnc(-c4ccc(O)c(O)c4)o3)cc2)cc1`, the Ratio IC50 in the assay filed under Homo sapiens came to 2.24. The pIC50 is 5.41 in assay [1] and 5.06 in assay [2].

With `O=C(CSc1nnc(-c2ccc(O)c(O)c2)o1)Oc1ccc(Oc2ccc(OCc3ccccc3)cc2)cc1`, the pIC50 in assay [1] is 4.67.

In the case of `COc1ccc(OC(=O)CSc2nnc(-c3ccc(O)c(O)c3)o2)cc1`, in the assay listed under Homo sapiens, the Ratio IC50 is greater than 16.6. Moreover, the pIC50 in assay [1] was 5.22; in assay [2], less than 4.00.

Regarding `CCC(C)(C)c1ccc(Oc2ccc(-c3cnc(-c4ccc(O)c(O)c4)o3)cc2)cc1`, the pIC50 in assay [1] is 5.44.

On to `COC(=O)CSc1nnc(-c2ccc(O)c(O)c2)o1`, for which, in [1], the pIC50 is 4.45.

Turning to `CC(C)(C)c1ccc(Oc2ccc(OC(=O)CSc3nnc(-c4ccc(O)c(O)c4)o3)cc2)cc1`, in assay [1], the pIC50 was 4.98.

In the case of `O=C(CSc1nnc(-c2ccc(O)c(O)c2)o1)c1ccccc1`, in assay [1], the pIC50 is 4.81.

For `O=C(CSc1nnc(-c2ccc(O)c(O)c2)o1)Oc1ccc(C(F)(F)F)cc1`, the pIC50 in [1] was 4.67.

As to `CCOc1ccc(Oc2ccc(-c3cnc(-c4ccc(O)c(O)c4)o3)cc2)cc1`, the pIC50 in [1] was 4.68.

Turning to `O=C(CSc1nnc(-c2ccc(O)c(O)c2)o1)Oc1ccc(Br)cc1`, in [1], the pIC50 was 3.94.

Turning to `O=C(CSc1nnc(-c2ccc(O)c(O)c2)o1)Oc1ccccc1`, in assay [1], the pIC50 is 5.09.

Take `COCCc1ccc(Oc2ccc(OC(=O)CSc3nnc(-c4ccc(O)c(O)c4)o3)cc2)cc1`: the pIC50 in [1] is 4.64.

As for `CC(C)(C)c1ccc(Oc2ccc(-c3cnc(-c4ccc(O)c(O)c4)o3)cc2)cc1`, the Ratio IC50 in the assay listed under Homo sapiens came out at 27.3. The pIC50 in [1] was 6.31; in assay [2] it was 4.88. The inhibition result in assay [5], in assay [6], in [7] and in assay [8] was “Active” throughout.

`Cc1ccc(OC(=O)CSc2nnc(-c3ccc(O)c(O)c3)o2)cc1`: the pIC50 in [1] was 5.32.

Consider `CC(C)c1ccc(Oc2ccc(-c3cnc(-c4ccc(O)c(O)c4)o3)cc2)cc1`, for which the pIC50 in [1] is 5.13.

For the compound `Oc1ccc(-c2nnc(SCc3ccccc3)o2)cc1O`, the pIC50 in assay [1] is 4.50.

In the case of `O=C(CSc1nnc(-c2ccc(O)c(O)c2)o1)Oc1ccc(OCc2ccccc2)cc1`, the pIC50 in [1] was 5.11.

With `CCOc1ccc(Oc2ccc(OC(=O)CSc3nnc(-c4ccc(O)c(O)c4)o3)cc2)cc1`, the pIC50 in assay [1] was 4.77.
